# Experimental data pooled from the literature.
# Each line is one published result; the experiments were not run side by side.
Structure (SMILES),target or system,test,system,setting,quantity,value
CCN(CC)CCNC(=O)c1c(C)[nH]c(/C=C2\C(=O)Nc3ccc(F)cc32)c1C,BaF3,"cell growth or viability, ATP luminescence",,72 h,GI50,1.42 µM
O=C(O)CCc1cccc(Oc2ccc(-c3noc(-c4ccc(O)cc4)n3)cc2)c1,Clostridioides difficile,"microbial growth, broth dilution",,48 h,MIC,8 µg/mL
COc1c(C)cnc(COc2ccc(NC(=O)Nc3cccc(C(F)(F)F)c3)cc2)c1C,L02,"cell growth or viability, MTT",,72 h,IC50,> 100 µM
Cl.NCCc1cccc(Oc2ccc(-c3noc(-c4ccc(O)cc4)n3)cc2)c1,Clostridioides difficile,"microbial growth, broth dilution",,48 h,MIC,4 µg/mL
Cc1cccc(N(O)N=Nc2ccc(S(=O)(=O)Nc3cc(C)on3)cc2)c1,,ABTS scavenging,,300 µg/mL,inhibition,90.2%
COc1ccnc(COc2ccc(NC(=O)Nc3ccc(F)cc3)cc2)c1OC,L02,"cell growth or viability, MTT",,72 h,IC50,> 100 µM
Cc1ccc(N(O)N=Nc2ccc(S(=O)(=O)Nc3cc(C)on3)cc2)cc1,,ABTS scavenging,,20 µg/mL,inhibition,17.2%
Nc1ccc(-c2nc(-c3ccc(Oc4ccccc4)cc3)no2)cc1,Clostridioides difficile,"microbial growth, broth dilution",,48 h,MIC,> 50 µg/mL
COc1ccc(-c2ccc(-c3ccc(C(=N)N)nc3)s2)cc1Cl,SF-268,"cell growth or viability, SRB",,,GI50,1.81 µM
O=C(Nc1cc(F)c(F)c(F)c1)c1ccc(F)c(S(=O)(=O)NCc2cccc(B(O)O)c2)c1,Hepatitis B virus,"viral replication, inhibitor, qPCR",HePAD38,6 days,EC50,0.92 µM
O=C1O[C@H]([C@@H](O)CO)C(O)=C1O,,ABTS scavenging,,60 µg/mL,inhibition,49.9%
Cc1ccc(C)n1-c1ccc(-c2nnc(-c3ccc(Br)cc3)[nH]2)cc1,Saccharomyces cerevisiae,"microbial growth, broth dilution",ATCC9763,,MIC,4 µg/mL
O=C(N[C@H](CO)[C@H](O)c1ccc([N+](=O)[O-])cc1)C(Cl)Cl,Aliivibrio fischeri,microbial growth,,,MIC90,3.9 µg/mL
